According to ChEMBL document CHEMBL3407339, “A novel series of thiazolyl-pyrazoline derivatives: synthesis and evaluation of antifungal activity, cytotoxicity and genotoxicity” (Eur J Med Chem, 2015):
In brackets after ≈: the same amount, converted by molar mass.

Legend:
Nakaseomyces glabratus = test: Antifungal activity against Candida glabrata clinical isolate after 48 hrs by broth microdilution assay; assay type: functional
Method in brief: (§1)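 Broth microdilution of DMSO stocks serially diluted in sterile water (4 to 0.0039 mg/mL). Yeasts grown on SDA at 37 °C for 24 h, suspended in double-strength PDB at 10⁵ spores/mL. Incubated at 37 °C for 48 h, then sprayed with 0.5% aqueous TTC. MIC = lowest concentration inhibiting visible growth. Ketoconazole reference.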

A549 = test: Antiproliferative activity against human A549 cells after 24 hrs by XTT assay; assay type: functional, cell-based; details: A549, 24 h
Method in brief: (§2)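 A549 cells in RPMI and NIH/3T3 cells in DMEM, each with fetal calf serum, antibiotics and 7.5% NaHCO₃, at 37 °C, 5% CO₂. Seeded at 20,000 cells/well, 24 h, then compounds added in medium at 500–3.9 doses (final DMSO <0.1%) for 24 h. XTT read after 3 h at 480 nm (ref 680 nm). IC₅₀ by non-linear regression; triplicates; cisplatin control.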

Fusarium solani = test: Antifungal activity against Fusarium solani NRRL 13414 after 72 hrs by broth microdilution assay; assay type: functional; details: NRRL 13414, 72 h
Method in brief: (§3)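 Compounds dissolved in DMSO, diluted in sterile distilled water from 4 to 0.0039 mg/mL. Molds grown on PDA at 25 °C for 5 days, suspended in double-strength PDB at 10⁵ spores/mL. Incubated at 25 °C for 72 h; mycelial growth read under stereo microscope. MIC = lowest concentration inhibiting visible growth. Ketoconazole reference.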

Pichia kudriavzevii = test: Antifungal activity against Candida krusei NRLL Y 7179 after 48 hrs by broth microdilution assay; assay type: functional; details: NRLL Y 7179, 48 h; method in brief: as §1
[Candida] zeylanoides = Antifungal activity against Candida zeylanoides NRLL Y 1774 after 48 hrs by broth microdilution assay; assay type: functional; details: Dujonia zeylanoides, NRLL Y 1774, 48 h; method in brief: as §1
Candida tropicalis = test: Antifungal activity against Candida tropicalis NRLL Y 12968 after 48 hrs by broth microdilution assay; assay type: functional; details: NRLL Y 12968, 48 h; method in brief: as §1
Aspergillus parasiticus = test: Antifungal activity against Aspergillus parasiticus NRRL 465 after 72 hrs by broth microdilution assay; assay type: functional; details: NRRL 465, 72 h; method in brief: as §3
Aspergillus niger = test: Antifungal activity against Aspergillus niger ATCC 1094 after 72 hrs by broth microdilution assay; assay type: functional; details: ATCC 1094, 72 h; method in brief: as §3
Aspergillus flavus = test: Antifungal activity against Aspergillus flavus NRRL 980 after 72 hrs by broth microdilution assay; assay type: functional; details: NRRL 980, 72 h; method in brief: as §3
[1] = Cytotoxicity against mouse NIH/3T3 cells after 24 hrs by XTT assay; assay type: cell-based; details: NIH3T3, 24 h; method in brief: as §2
Candida albicans = test: Antifungal activity against Candida albicans ATCC 90028 after 48 hrs by broth microdilution assay; assay type: functional; details: ATCC 90028, 48 h; method in brief: as §1
Candida parapsilosis = test: Antifungal activity against Candida parapsilosis NRLL Y 12696 after 48 hrs by broth microdilution assay; assay type: functional; details: Lodderomyces parapsilosis, NRLL Y 12696, 48 h; method in brief: as §1

| Compound | MIC (Nakaseomyces glabratus) [µg/mL] | IC50 (A549) [µg/mL] | MIC (Fusarium solani) [µg/mL] | MIC (Pichia kudriavzevii) [µg/mL] | MIC ([Candida] zeylanoides) [µg/mL] | MIC (Candida tropicalis) [µg/mL] | MIC (Aspergillus parasiticus) [µg/mL] | MIC (Aspergillus niger) [µg/mL] | MIC (Aspergillus flavus) [µg/mL] | MIC (Candida albicans) [µg/mL] | MIC (Candida parapsilosis) [µg/mL] | IC50 [1] [µg/mL] |
| --- | --- | --- | --- | --- | --- | --- | --- | --- | --- | --- | --- | --- |
| Cc1ccc(C2=NN(c3nc(-c4ccc5c(c4)OCO5)cs3)C(c3ccc(F)cc3)C2)s1 (configuration not stated) | 250 (≈ 539 µM) | 173 (≈ 374 µM) | 250 (≈ 539 µM) | 250 (≈ 539 µM) | 250 (≈ 539 µM) | 250 (≈ 539 µM) | 250 (≈ 539 µM) | 250 (≈ 539 µM) | 250 (≈ 539 µM) | 250 (≈ 539 µM) | 250 (≈ 539 µM) | 125 (≈ 270 µM) |
| COc1ccc(-c2csc(N3N=C(c4ccc(C)s4)CC3c3ccc(F)cc3)n2)cc1 (configuration not stated) | 250 (≈ 556 µM) | 184 (≈ 408 µM) | 250 (≈ 556 µM) | 500 (≈ 1110 µM) | 500 (≈ 1110 µM) | 500 (≈ 1110 µM) | 250 (≈ 556 µM) | 250 (≈ 556 µM) | 250 (≈ 556 µM) | 500 (≈ 1110 µM) | 500 (≈ 1110 µM) | 146 (≈ 326 µM) |
| Cc1ccc(C2=NN(c3nc(-c4ccc(Cl)cc4)cs3)C(c3ccc(F)cc3)C2)s1 (configuration not stated) | 125 (≈ 275 µM) | > 500 | 250 (≈ 551 µM) | 250 (≈ 551 µM) | 250 (≈ 551 µM) | 250 (≈ 551 µM) | 250 (≈ 551 µM) | 250 (≈ 551 µM) | 250 (≈ 551 µM) | 250 (≈ 551 µM) | 250 (≈ 551 µM) | > 500 |
| Cc1ccc(C2=NN(c3nc(-c4ccc(C(F)(F)F)cc4)cs3)C(c3ccc(F)cc3)C2)s1 (configuration not stated) | 250 (≈ 513 µM) | > 500 | 250 (≈ 513 µM) | 250 (≈ 513 µM) | 250 (≈ 513 µM) | 250 (≈ 513 µM) | 250 (≈ 513 µM) | 250 (≈ 513 µM) | 250 (≈ 513 µM) | 250 (≈ 513 µM) | 250 (≈ 513 µM) | > 500 |
| CS(=O)(=O)c1ccc(-c2csc(N3N=C(c4ccc(Cl)s4)CC3c3ccc(F)cc3)n2)cc1 (configuration not stated) | 250 (≈ 483 µM) | > 500 | 250 (≈ 483 µM) | 250 (≈ 483 µM) | 250 (≈ 483 µM) | 250 (≈ 483 µM) | 250 (≈ 483 µM) | 250 (≈ 483 µM) | 250 (≈ 483 µM) | 250 (≈ 483 µM) | 250 (≈ 483 µM) | > 500 |
| Cc1ccc(C2=NN(c3nc(-c4ccc(Br)cc4)cs3)C(c3ccc(F)cc3)C2)s1 (configuration not stated) | 125 (≈ 251 µM) | > 500 | 250 (≈ 502 µM) | 250 (≈ 502 µM) | 250 (≈ 502 µM) | 250 (≈ 502 µM) | 250 (≈ 502 µM) | 250 (≈ 502 µM) | 250 (≈ 502 µM) | 250 (≈ 502 µM) | 250 (≈ 502 µM) | > 500 |
| Cc1ccc(C2=NN(c3nc(-c4ccc(F)cc4)cs3)C(c3ccc(F)cc3)C2)s1 (configuration not stated) | 125 (≈ 286 µM) | 125 (≈ 286 µM) | 250 (≈ 571 µM) | 250 (≈ 571 µM) | 250 (≈ 571 µM) | 250 (≈ 571 µM) | 250 (≈ 571 µM) | 250 (≈ 571 µM) | 250 (≈ 571 µM) | 250 (≈ 571 µM) | 250 (≈ 571 µM) | > 500 |
| COc1ccc(-c2csc(N3N=C(c4ccc(Cl)s4)CC3c3ccc(F)cc3)n2)cc1 (configuration not stated) | 125 (≈ 266 µM) | > 500 | 250 (≈ 532 µM) | 250 (≈ 532 µM) | 250 (≈ 532 µM) | 250 (≈ 532 µM) | 250 (≈ 532 µM) | 250 (≈ 532 µM) | 250 (≈ 532 µM) | 250 (≈ 532 µM) | 250 (≈ 532 µM) | 103 (≈ 219 µM) |
| Cc1ccc(-c2csc(N3N=C(c4ccc(C)s4)CC3c3ccc(F)cc3)n2)cc1 (configuration not stated) | 250 (≈ 577 µM) | > 500 | 250 (≈ 577 µM) | 500 (≈ 1150 µM) | 500 (≈ 1150 µM) | 500 (≈ 1150 µM) | 250 (≈ 577 µM) | 250 (≈ 577 µM) | 250 (≈ 577 µM) | 500 (≈ 1150 µM) | 500 (≈ 1150 µM) | > 500 |
| CC(=O)N1CCN(c2ccc(OCC3COC(Cn4ccnc4)(c4ccc(Cl)cc4Cl)O3)cc2)CC1 (configuration not stated) [KETOCONAZOLE] | 62.5 (≈ 118 µM) | – | 62.5 (≈ 118 µM) | 125 (≈ 235 µM) | 250 (≈ 470 µM) | 125 (≈ 235 µM) | 7.81 (≈ 14.7 µM) | 31.2 (≈ 58.8 µM) | 15.6 (≈ 29.4 µM) | 62.5 (≈ 118 µM) | 15.6 (≈ 29.4 µM) | – |
| Fc1ccc(-c2csc(N3N=C(c4ccc(Cl)s4)CC3c3ccc(F)cc3)n2)cc1 (configuration not stated) | 250 (≈ 546 µM) | > 500 | 250 (≈ 546 µM) | 250 (≈ 546 µM) | 250 (≈ 546 µM) | 250 (≈ 546 µM) | 250 (≈ 546 µM) | 250 (≈ 546 µM) | 125 (≈ 273 µM) | 250 (≈ 546 µM) | 250 (≈ 546 µM) | > 500 |
| Cc1ccc(C2=NN(c3nc(-c4ccccc4)cs3)C(c3ccc(F)cc3)C2)s1 (configuration not stated) | 125 (≈ 298 µM) | > 500 | 250 (≈ 596 µM) | 500 (≈ 1190 µM) | 500 (≈ 1190 µM) | 500 (≈ 1190 µM) | 250 (≈ 596 µM) | 250 (≈ 596 µM) | 250 (≈ 596 µM) | 500 (≈ 1190 µM) | 500 (≈ 1190 µM) | > 500 |

Now from value to compound, other results behind:

| MIC (Nakaseomyces glabratus) [µg/mL] | IC50 (A549) [µg/mL] | MIC (Fusarium solani) [µg/mL] | MIC (Pichia kudriavzevii) [µg/mL] | MIC ([Candida] zeylanoides) [µg/mL] | MIC (Candida tropicalis) [µg/mL] | MIC (Aspergillus parasiticus) [µg/mL] | MIC (Aspergillus niger) [µg/mL] | MIC (Aspergillus flavus) [µg/mL] | MIC (Candida albicans) [µg/mL] | MIC (Candida parapsilosis) [µg/mL] | Compound | IC50 [1] [µg/mL] |
| --- | --- | --- | --- | --- | --- | --- | --- | --- | --- | --- | --- | --- |
| 125 (≈ 258 µM) | > 500 | 250 (≈ 517 µM) | 250 (≈ 517 µM) | 250 (≈ 517 µM) | 250 (≈ 517 µM) | 250 (≈ 517 µM) | 250 (≈ 517 µM) | 250 (≈ 517 µM) | 250 (≈ 517 µM) | 250 (≈ 517 µM) | Fc1ccc(C2CC(c3ccc(Cl)s3)=NN2c2nc(-c3ccc4c(c3)OCO4)cs2)cc1 (configuration not stated) | 73.8 (≈ 152 µM) |
| 125 (≈ 269 µM) | 16.7 (≈ 35.9 µM) | 250 (≈ 538 µM) | 250 (≈ 538 µM) | 250 (≈ 538 µM) | 250 (≈ 538 µM) | 250 (≈ 538 µM) | 250 (≈ 538 µM) | 250 (≈ 538 µM) | 250 (≈ 538 µM) | 250 (≈ 538 µM) | Cc1ccc(C2=NN(c3nc(-c4ccc([N+](=O)[O-])cc4)cs3)C(c3ccc(F)cc3)C2)s1 (configuration not stated) | 15.6 (≈ 33.6 µM) |
| 125 (≈ 269 µM) | > 500 | 250 (≈ 538 µM) | 250 (≈ 538 µM) | 250 (≈ 538 µM) | 250 (≈ 538 µM) | 250 (≈ 538 µM) | 250 (≈ 538 µM) | 250 (≈ 538 µM) | 250 (≈ 538 µM) | 250 (≈ 538 µM) | N#Cc1ccc(-c2csc(N3N=C(c4ccc(Cl)s4)CC3c3ccc(F)cc3)n2)cc1 (configuration not stated) | > 500 |
| 125 (≈ 258 µM) | > 500 | 250 (≈ 516 µM) | 250 (≈ 516 µM) | 250 (≈ 516 µM) | 250 (≈ 516 µM) | 250 (≈ 516 µM) | 250 (≈ 516 µM) | 250 (≈ 516 µM) | 250 (≈ 516 µM) | 250 (≈ 516 µM) | O=[N+]([O-])c1ccc(-c2csc(N3N=C(c4ccc(Cl)s4)CC3c3ccc(F)cc3)n2)cc1 (configuration not stated) | > 500 |
| 125 (≈ 275 µM) | > 500 | 250 (≈ 551 µM) | 250 (≈ 551 µM) | 250 (≈ 551 µM) | 250 (≈ 551 µM) | 250 (≈ 551 µM) | 250 (≈ 551 µM) | 250 (≈ 551 µM) | 250 (≈ 551 µM) | 250 (≈ 551 µM) | Cc1ccc(-c2csc(N3N=C(c4ccc(Cl)s4)CC3c3ccc(F)cc3)n2)cc1 (configuration not stated) | > 500 |
